The source made the active and inactive calls. No cut-off for these calls is given here.
Tests used:
[1] = tested on: Mus musculus; assay: Antianxiety-like activity in Swiss albino mouse assessed as number of punished crossings at 0.312 to 5 mg/kg, ip by four-plate test; assay type: functional, organism-based
In short: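 Four-plate test in male Swiss albino mice, 8-10 per dose, dosed i.p. in Tween 80 vehicle. After 15-s habituation, a 0.8 mA, 0.5 s foot shock was given at each plate crossing, with a 3 s shock-free interval. Punished crossings were counted over a 1-min session.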

[2] = tested on: Mus musculus; assay: Toxicity in ip dosed CD-1 mouse assessed as minimum dose required for induction of catalepsy by bar test; assay type: organism-based; conditions: in vivo
In short: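 Male CD-1 mice, 10 per group, given compound i.p. (1% Tween 80 suspension). Forelimbs were placed on a horizontal rod 4 cm high at 30, 60 and 120 min. Catalepsy was scored up to 3 (≥60 s on bar). Minimum cataleptogenic dose is the lowest dose giving a mean score ≥1 at any of those times.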

[3] = tested on: Mus musculus; assay: In vivo agonist activity at 5HT2A receptor in Swiss albino mouse assessed as induction of head twitch response at 5 to 40 mg/kg, ip; assay type: functional, organism-based
[4] = tested on: Mus musculus; assay: In vivo partial agonist activity at 5HT1A receptor in CD-1 mouse assessed as change in body temperature at 10 mg/kg, ip administered 15 mins after 5HT1A receptor antagonist WAY100635 injection measured after 30 mins (reference value: -0.1 degC); assay type: functional, organism-based
In short: (§1)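 Male CD-1 mice, 7-9 per dose. WAY 100635 (0.3 mg/kg) was given 15 min before the compound i.p. Rectal temperature was recorded 30 and 60 min after the compound, as the change from basal temperature.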

[5] = tested on: Mus musculus; assay: In vivo partial agonist activity at 5HT1A receptor in CD-1 mouse assessed as change in body temperature at 10 mg/kg, ip measured after 60 mins (reference value: -0.1 degC); assay type: functional, organism-based
In short: (§2)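 Male CD-1 mice, 7-9 per dose, compound suspended in 1% aqueous Tween 80 and given i.p. at 10 ml/kg. Rectal temperature was taken by thermometer 30, 60, 90 and 120 min after dosing. Change (Δt) is expressed against basal temperature measured at the start. Mean ± SEM, one-way ANOVA with Bonferroni test.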

[6] = tested on: Mus musculus; assay: In vivo partial agonist activity at 5HT1A receptor in CD-1 mouse assessed as change in body temperature at 5 mg/kg, ip measured after 60 mins (reference value: -0.1 degC); assay type: functional, organism-based; in short: as §2
[7] = tested on: Mus musculus; assay: Toxicity in Swiss albino mouse assessed as stimulation of spontaneous locomotor activity at 2.5 to 5 mg/kg, ip measured during 2-6 mins session; assay type: organism-based; conditions: in vivo
In short: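 Male Swiss albino mice, 8-10 per dose, received compound i.p. 60 min before testing. Each mouse was placed individually in a cage on an infrared activity monitor. Channel crossings (ambulation) were counted from 2 to 6 min, matching the forced swim test observation window.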

[8] = tested on: Mus musculus; assay: In vivo agonist activity at D2 receptor in ip dosed Swiss albino mouse assessed as induction of climbing behaviour; assay type: functional, organism-based
[9] = tested on: Mus musculus; assay: In vivo antagonist activity at 5HT2A receptor in ip dosed Swiss albino mouse assessed as inhibition of (+/-)-DOI-induced head twitch response; assay type: functional
In short: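 Male Swiss albino mice, 5-6 per dose, habituated 20 min in glass cages. Compound was given i.p. 60 min pretest. Head twitches were induced by (±)DOI 2.5 mg/kg and counted for 20 min. ID50 is the dose inhibiting twitches by 50%.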

[10] = tested on: Mus musculus; assay: In vivo partial agonist activity at 5HT1A receptor in CD-1 mouse assessed as change in body temperature at 10 mg/kg, ip measured after 90 mins (reference value: -0.1 degC); assay type: functional, organism-based; in short: as §2
[11] = species: Mus musculus; assay: Ratio of MED for catalepsy in CD-1 mouse to ED50 for antipsychotic activity in CD-1 mouse
[12] = tested on: Mus musculus; assay: In vivo partial agonist activity at 5HT1A receptor in CD-1 mouse assessed as change in body temperature at 10 mg/kg, ip measured after 30 mins (reference value: -0.1 degC); assay type: functional, organism-based
In short: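 Male CD-1 mice, 7-9 per dose, dosed i.p. Rectal temperature was recorded at 30, 60, 90 and 120 min. Results are the change from basal temperature taken at the start of the experiment.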

[13] = tested on: Mus musculus; assay: Antipsychotic activity in CD-1 mouse assessed as inhibition of D-amphetamine-induced hyperlocomotor activity at 0.156 to 0.625 mg/kg, ip; assay type: functional, organism-based
In short: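 Male CD-1 mice, 8-10 per dose. d-Amphetamine was given s.c. 30 min pretest; test compound i.p. 60 min pretest in 1% Tween 80. After 30 min habituation in the activity monitor, ambulation crossings were counted for 1 h, recorded every 5 min.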

[14] = tested on: Rattus norvegicus; assay: Induction of lower lip retraction in Wistar rat at 5 to 40 mg/kg, ip; assay type: functional, organism-based
[15] = tested on: Mus musculus; assay: In vivo partial agonist activity at 5HT1A receptor in CD-1 mouse assessed as change in body temperature at 5 mg/kg, ip measured after 120 mins (reference value: -0.1 degC); assay type: functional, organism-based; in short: as §2
[16] = tested on: Mus musculus; assay: In vivo partial agonist activity at 5HT1A receptor in CD-1 mouse assessed as change in body temperature at 10 mg/kg, ip administered 15 mins after 5HT1A receptor antagonist WAY100635 injection measured after 60 mins (reference value: -0.1 degC); assay type: functional, organism-based; in short: as §1

SMILES: COc1ccccc1N1CCN(CCCCN2C(=O)NC3(CCCc4ccccc43)C2=O)CC1 (stereo unspecified)
- Activity [1]: inactive
- Activity [2]: 30 mg/kg
- Activity [3]: inactive
- deltaT [4]: -1.1 °C
- deltaT [5]: -1.3 °C
- deltaT [6]: -0.7 °C
- Activity [7]: Non-toxic
- Activity [8]: inactive
- ED50 [9]: 19.6 mg/kg
- deltaT [10]: -1.3 °C
- Ratio [11]: 50
- deltaT [12]: -1.9 °C
- inhibition [13]: Active
- Activity [14]: inactive
- deltaT [15]: -0.6 °C
- deltaT [16]: -1 °C
